How the values were obtained:
[1] = target: T1, Neuropeptide Y receptor type 4 (Homo sapiens, UniProt P50391); assay: Agonist activity at GFP-tagged neuropeptide Y4R (unknown origin) expressed in HEK293T cells assessed as beta-arrestin2 recruitment measured after 60 mins by H33342 staining-based imaging method relative to PP; type: cell-based
How it was run: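 Y4R–β-arrestin2 BiFC cell lines were seeded on poly-D-lysine plates and tested 24 h later. Ligands (10^-10–10^-6 M, duplicate wells) were applied in HBSS/0.1% BSA for 60 min at 37°C. Cells were fixed with 3% paraformaldehyde (10 min, 21°C) and nuclei stained with H33342. Confocal images were taken at 405/488 nm, and internal YFP granules ≥3 µm were counted against vehicle or 100 nM PP thresholds.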

[2] = target: T1, Neuropeptide Y receptor type 4; assay: Agonist activity at GFP-tagged neuropeptide Y4R (unknown origin) expressed in HEK293T cells assessed as beta-arrestin2 recruitment measured after 60 mins by H33342 staining-based imaging method; type: cell-based
[3] = Cellular uptake in human 293T-rex cells expressing C-terminal GFP-tagged neuropeptide Y4R measured after 30 mins by fluorescence analysis; type: ADME, cell-based; settings: hek-293t, 0.5 h
How it was run: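 293TR Y4-GFP cells, induced with 1 µg/ml tetracycline for 18–21 h, were incubated with sCy5-labelled peptide for 30 min at 37°C in HBSS/0.1% BSA with H33342. Controls were uninduced cells and 1 µM PP competition. Surface and intracellular sCy5 fluorescence was imaged by confocal platereader.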

[4] = target: T1, Neuropeptide Y receptor type 4; assay: Displacement of [Lys2(sCy5),Arg4]-BVD-15 from C-terminal GFP-tagged neuropeptide Y4R (unknown origin) expressed in human 293TR cells measured after 30 mins by fluorescence analysis; type: cell-based
[5] = target: T1, Neuropeptide Y receptor type 4; assay: Agonist activity at GFP-tagged neuropeptide Y4R (unknown origin) expressed in HEK293T cells assessed as beta-arrestin2 recruitment at 1 uM measured after 60 mins by H33342 staining-based imaging method relative to PP; type: cell-based
How it was run: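 Y4R–β-arrestin2 BiFC cells were stimulated in HBSS/0.1% BSA for 60 min at 37°C, then fixed with 3% paraformaldehyde and stained with H33342. Complemented YFP was imaged by confocal platereader and quantified by granularity analysis with vehicle or 100 nM PP controls. Where agonist activity was not significant, the response at 1 µM peptide was reported.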

Homo sapiens = species on record: Homo sapiens; assay: Selectivity ratio of IC50 for GFP-tagged neuropeptide Y1R (unknown origin) expressed in HEK293T cells to IC50 for C-terminal GFP-tagged neuropeptide Y4R (unknown origin) expressed in human 293TR cells; type: cell-based
How it was run: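 Whole-cell competition binding used tetracycline-induced 293TR cells expressing Y1-GFP or Y4-GFP. Cells were exposed to competitor for 2 min, then to sCy5-labelled tracer (10 nM for Y1R, 100 nM for Y4R) for 30 min at 37°C.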

T1 sequence (P50391 whole entry): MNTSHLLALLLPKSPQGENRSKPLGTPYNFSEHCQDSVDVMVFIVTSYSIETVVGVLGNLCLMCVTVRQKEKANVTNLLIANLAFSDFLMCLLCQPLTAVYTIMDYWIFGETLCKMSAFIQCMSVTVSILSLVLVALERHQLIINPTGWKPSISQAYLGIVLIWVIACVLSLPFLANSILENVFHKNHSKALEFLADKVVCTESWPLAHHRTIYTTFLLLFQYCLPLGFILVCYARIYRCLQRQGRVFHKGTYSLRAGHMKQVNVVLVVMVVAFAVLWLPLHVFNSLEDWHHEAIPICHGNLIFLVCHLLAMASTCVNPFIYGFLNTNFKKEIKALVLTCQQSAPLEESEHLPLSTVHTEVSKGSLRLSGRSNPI

SMILES | Rmax [1] [%] | EC50 ([2]; read-out: pEC50 (converted)) [µM] | Drug uptake [3] | IC50 ([4]; read-out: pIC50 (converted)) [µM] | Rmax [5] [%] | IC50 ([4]; read-out: IC50) [µM] | EC50 ([2]; read-out: EC50) [µM] | Ratio IC50 (Homo sapiens)
CCN1\C(=C/C=C/C=C/C2=[N+](CCCCCC(=O)N[C@@H](CCCC[C@H](N)C(=O)N[C@@H](Cc3ccc(O)cc3)C(=O)N[C@@H](CCCNC(=N)N)C(=O)N[C@@H](CC(C)C)C(=O)N[C@@H](CCCNC(=N)N)C(=O)N[C@@H](Cc3ccc(O)cc3)C(N)=O)C(=O)N[C@@H](Cc3ccc(O)cc3)C(=O)N[C@@H](CCCNC(=N)N)C(=O)N[C@@H](CC(C)C)C(=O)N[C@@H](CCCNC(=N)N)C(=O)N[C@@H](Cc3ccc(O)cc3)C(N)=O)c3ccc(S(=O)(=O)O)cc3C2(C)C)C(C)(C)c2cc(S(=O)(=O)[O-])ccc21 | 56.6 | 0.0955 | Dose-dependent effect | – | – | – | – | –
CCN(CC)c1ccc2c(-c3ccccc3C(=O)N3CCN(C(=O)CCC(=O)N[C@@H](CCCC[C@H](N)C(=O)N[C@@H](Cc4ccc(O)cc4)C(=O)N[C@@H](CCCNC(=N)N)C(=O)N[C@@H](CC(C)C)C(=O)N[C@@H](CCCNC(=N)N)C(=O)N[C@@H](Cc4ccc(O)cc4)C(N)=O)C(=O)N[C@@H](Cc4ccc(O)cc4)C(=O)N[C@@H](CCCNC(=N)N)C(=O)N[C@@H](CC(C)C)C(=O)N[C@@H](CCCNC(=N)N)C(=O)N[C@@H](Cc4ccc(O)cc4)C(N)=O)CC3)c3ccc(=[N+](CC)CC)cc-3oc2c1 | – | – | – | 0.0708 | 15.9 | – | – | –
CC(C)C[C@H](NC(=O)[C@H](CCCNC(=N)N)NC(=O)[C@H](Cc1ccc(O)cc1)NC(=O)[C@H](N)CCCC[C@@H](N)C(=O)N[C@@H](Cc1ccc(O)cc1)C(=O)N[C@@H](CCCNC(=N)N)C(=O)N[C@@H](CC(C)C)C(=O)N[C@@H](CCCNC(=N)N)C(=O)N[C@@H](Cc1ccc(O)cc1)C(N)=O)C(=O)N[C@@H](CCCNC(=N)N)C(=O)N[C@@H](Cc1ccc(O)cc1)C(N)=O | 61.5 | – | – | – | – | 0.0127 | 0.0046 | 30
CC(C)C[C@H](NC(=O)[C@H](CCCNC(=N)N)NC(=O)[C@H](Cc1ccc(O)cc1)NC(=O)[C@@H](N)C/C=C\C[C@H](N)C(=O)N[C@@H](Cc1ccc(O)cc1)C(=O)N[C@@H](CCCNC(=N)N)C(=O)N[C@@H](CC(C)C)C(=O)N[C@@H](CCCNC(=N)N)C(=O)N[C@@H](Cc1ccc(O)cc1)C(N)=O)C(=O)N[C@@H](CCCNC(=N)N)C(=O)N[C@@H](Cc1ccc(O)cc1)C(N)=O | 44.5 | 0.0302 | – | 0.132 | – | – | – | 3.7
CCN1\C(=C/C=C/C=C/C2=[N+](CCCCCC(=O)N[C@H](CCCC[C@@H](N)C(=O)N[C@@H](Cc3ccc(O)cc3)C(=O)N[C@@H](CCCNC(=N)N)C(=O)N[C@@H](CC(C)C)C(=O)N[C@@H](CCCNC(=N)N)C(=O)N[C@@H](Cc3ccc(O)cc3)C(N)=O)C(=O)N[C@@H](Cc3ccc(O)cc3)C(=O)N[C@@H](CCCNC(=N)N)C(=O)N[C@@H](CC(C)C)C(=O)N[C@@H](CCCNC(=N)N)C(=O)N[C@@H](Cc3ccc(O)cc3)C(N)=O)c3ccc(S(=O)(=O)O)cc3C2(C)C)C(C)(C)c2cc(S(=O)(=O)[O-])ccc21 | 65.6 | 0.0331 | Dose-dependent effect | – | – | – | – | –
COC(=O)[C@H](Cc1ccc(O)cc1)NC(=O)[C@H](CCCNC(=N)N)NC(=O)[C@H](CC(C)C)NC(=O)[C@H](CCCNC(=N)N)NC(=O)[C@H](Cc1ccc(O)cc1)NC(=O)[C@@H](N)CCCC[C@H](N)C(=O)N[C@@H](Cc1ccc(O)cc1)C(=O)N[C@@H](CCCNC(=N)N)C(=O)N[C@@H](CC(C)C)C(=O)N[C@@H](CCCNC(=N)N)C(=O)N[C@@H](Cc1ccc(O)cc1)C(=O)OC | – | – | – | 0.617 | 11.3 | – | – | 0.38
CCN(CC)c1ccc2c(-c3ccccc3C(=O)N3CCN(C(=O)CCC(=O)N[C@@H](C/C=C\C[C@H](N)C(=O)N[C@@H](Cc4ccc(O)cc4)C(=O)N[C@@H](CCCNC(=N)N)C(=O)N[C@@H](CC(C)C)C(=O)N[C@@H](CCCNC(=N)N)C(=O)N[C@@H](Cc4ccc(O)cc4)C(N)=O)C(=O)N[C@@H](Cc4ccc(O)cc4)C(=O)N[C@@H](CCCNC(=N)N)C(=O)N[C@@H](CC(C)C)C(=O)N[C@@H](CCCNC(=N)N)C(=O)N[C@@H](Cc4ccc(O)cc4)C(N)=O)CC3)c3ccc(=[N+](CC)CC)cc-3oc2c1 | 29.2 | 0.0055 | – | 0.0692 | – | – | – | –
CC(C)C[C@H](NC(=O)[C@H](CCCNC(=N)N)NC(=O)[C@H](Cc1ccc(O)cc1)NC(=O)[C@H](N)C/C=C\C[C@@H](N)C(=O)N[C@@H](Cc1ccc(O)cc1)C(=O)N[C@@H](CCCNC(=N)N)C(=O)N[C@@H](CC(C)C)C(=O)N[C@@H](CCCNC(=N)N)C(=O)N[C@@H](Cc1ccc(O)cc1)C(N)=O)C(=O)N[C@@H](CCCNC(=N)N)C(=O)N[C@@H](Cc1ccc(O)cc1)C(N)=O | 61 | 0.038 | – | 0.024 | – | – | – | –
CC(C)C[C@H](NC(=O)[C@H](CCCNC(=N)N)NC(=O)[C@H](Cc1ccc(O)cc1)NC(=O)[C@@H](N)CCCC[C@H](N)C(=O)N[C@@H](Cc1ccc(O)cc1)C(=O)N[C@@H](CCCNC(=N)N)C(=O)N[C@@H](CC(C)C)C(=O)N[C@@H](CCCNC(=N)N)C(=O)N[C@@H](Cc1ccc(O)cc1)C(N)=O)C(=O)N[C@@H](CCCNC(=N)N)C(=O)N[C@@H](Cc1ccc(O)cc1)C(N)=O | 57.1 | 0.0832 | – | 0.0692 | – | – | – | –
CCN(CC)c1ccc2c(-c3ccccc3C(=O)N3CCN(C(=O)CCC(=O)N[C@H](C/C=C\C[C@@H](N)C(=O)N[C@@H](Cc4ccc(O)cc4)C(=O)N[C@@H](CCCNC(=N)N)C(=O)N[C@@H](CC(C)C)C(=O)N[C@@H](CCCNC(=N)N)C(=O)N[C@@H](Cc4ccc(O)cc4)C(N)=O)C(=O)N[C@@H](Cc4ccc(O)cc4)C(=O)N[C@@H](CCCNC(=N)N)C(=O)N[C@@H](CC(C)C)C(=O)N[C@@H](CCCNC(=N)N)C(=O)N[C@@H](Cc4ccc(O)cc4)C(N)=O)CC3)c3ccc(=[N+](CC)CC)cc-3oc2c1 | 39.3 | 0.00372 | – | 0.0708 | – | – | – | –
COC(=O)[C@H](Cc1ccc(O)cc1)NC(=O)[C@H](CCCNC(=N)N)NC(=O)[C@H](CC(C)C)NC(=O)[C@H](CCCNC(=N)N)NC(=O)[C@H](Cc1ccc(O)cc1)NC(=O)[C@@H](N)CCCC[C@H](N)C(=O)N[C@@H](Cc1ccc(O)cc1)C(=O)N[C@@H](CCCNC(=N)N)C(=O)N[C@@H](CC(C)C)C(=O)N[C@@H](CCCNC(=N)N)C(=O)N[C@@H](Cc1ccc(O)cc1)C(N)=O | 49.1 | > 0.316 | – | 0.0933 | – | – | – | –

Reference: ChEMBL document CHEMBL4425111, “Optically Pure, Structural, and Fluorescent Analogues of a Dimeric Y4 Receptor Agonist Derived by an Olefin Metathesis Approach” (J Med Chem, 2016)
